# TRAIL sens C8 – sensitizes caspase-8 expressing cells to TRAIL. NB7+C8 cells + TRAIL, ATPlite viability luminescence. inhibition (viability loss, TRAIL sensitization), % at 10 µM. hit rate 1% among 360,000. AID 624354;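 active = compounds causing at least 50% loss of cell viability in the single-dose screen, relative to plate controls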
# Wee1 stabilizer – inhibitors of human Wee1 degradation; P30291; reporter increase, % at 5 µM; hit rate 1.2% among 220,000; HeLa Luc-Wee1K328M stability, luciferase luminescence; 100% = proteasome inhibitor MG132 effect;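 active = activation above the mean of all tested compounds plus 3 SD, set per screening run, cut at about 8.8% in these data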;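 note: cells exposed to compound for 20 h before luminescence read; 0% = DMSO alone and 100% = MG132 at 30 µM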
# FLuc inhib CS – inhibits firefly luciferase, flagging false hits in luciferase inhibition screens; P08659; ATPLite firefly luciferase biochemical luminescence, 10 min; inhibition, % at 10 µM; hit rate 1.5% among 200,000; AID 1006;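 active = inhibition above about 50% when tested at 10 µM, limit read from the data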
# PPC-1+TRAIL kill – kills PPC-1 cancer cells in the presence of TRAIL | PPC-1 cells + TRAIL, ATPLite viability luminescence | cell killing (% activity), % at 4 µM or 5 µM | hit rate 0.41% among 220,000;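 active = cell killing above 50% in the first pass at 4 µM, then a duplicate retest at 5 µM averaging 50% or more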;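 note: plate controls were cells with TRAIL plus DMSO for no effect and medium-only wells lacking cells for full effect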
# FLuc stim CS – affects firefly luciferase, flagging false hits in luciferase stimulation screens | P08659 | ATPlite luciferase biochemical, luminescence, 10 min; 0 = ATP-free wells, 1 = DMSO control | activation factor at 10 µM | 200,000 tested, under 10 active | AID 1027;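 active = luciferase activation factor, scaled between plate controls, of at least 2 with compound at 10 µM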
#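 assay system = Luciferase/luciferin detection reagent, cell-free biochemical luciferase assay | also added = ATP substrate | times = 10 min post-reagent at room temperature | measured by = luminescence from luciferase reaction | measure = luciferase activation, seen as luminescence increase over controls | benchmarks = low control with PBS replacing ATP, high control enzyme plus ATP without compound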
# PKD1 inh – inhibitors of human PKD1 kinase | Q15139 | PKD1 kinase fluorescence polarization assay | inhibition, % (no concentration beside the values) | hit rate 0.056% among 200,000 | AID 797; in the data active = inhibition above about 50%
# Target sequence (Q15139 whole entry, looked up): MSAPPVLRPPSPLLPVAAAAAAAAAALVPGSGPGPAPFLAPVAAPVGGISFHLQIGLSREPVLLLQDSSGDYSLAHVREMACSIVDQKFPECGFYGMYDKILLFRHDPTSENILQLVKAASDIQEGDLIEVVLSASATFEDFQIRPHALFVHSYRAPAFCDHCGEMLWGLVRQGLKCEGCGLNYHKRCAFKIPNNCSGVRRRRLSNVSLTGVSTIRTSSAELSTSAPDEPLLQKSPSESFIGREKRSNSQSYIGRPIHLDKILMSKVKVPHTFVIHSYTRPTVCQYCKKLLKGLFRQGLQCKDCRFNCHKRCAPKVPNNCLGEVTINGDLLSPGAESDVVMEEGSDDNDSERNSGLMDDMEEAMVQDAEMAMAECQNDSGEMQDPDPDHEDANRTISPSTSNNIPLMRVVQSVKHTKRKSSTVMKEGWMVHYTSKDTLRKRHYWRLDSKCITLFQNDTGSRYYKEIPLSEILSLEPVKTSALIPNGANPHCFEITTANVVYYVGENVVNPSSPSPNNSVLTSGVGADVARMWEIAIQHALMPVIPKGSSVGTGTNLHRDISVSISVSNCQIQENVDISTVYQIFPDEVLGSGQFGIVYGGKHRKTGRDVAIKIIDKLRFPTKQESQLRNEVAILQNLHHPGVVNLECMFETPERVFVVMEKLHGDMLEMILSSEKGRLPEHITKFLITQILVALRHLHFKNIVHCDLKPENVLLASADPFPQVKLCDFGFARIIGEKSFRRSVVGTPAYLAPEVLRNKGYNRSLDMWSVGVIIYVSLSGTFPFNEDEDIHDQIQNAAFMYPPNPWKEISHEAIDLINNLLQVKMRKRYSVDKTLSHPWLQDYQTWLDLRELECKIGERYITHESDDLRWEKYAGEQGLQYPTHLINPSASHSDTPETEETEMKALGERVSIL
# PPC-1 tox – kills PPC-1 cells; shares compounds with PPC-1+TRAIL kill; hit rate 50% among 1,200; PPC-1 viability, ATPlite luminescence, overnight; cytotoxicity, % at 5 µM;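 active = reconfirmed compounds whose average cytotoxicity reaches 50% or more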;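 note: 0% = DMSO-treated cells and 100% = wells holding medium but no cells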
# An asterisk follows results filed as active; nt = no result shown. Compounds with a hit are over-represented: about 2.2% of the library has one in this group of screens.
SMILES,TRAIL sens C8,Wee1 stabilizer,FLuc inhib CS,PPC-1+TRAIL kill,FLuc stim CS,PKD1 inh,PPC-1 tox
CSc1ccc(/C=C/C(=O)NC(=O)c2ccccc2O)cc1,52*,0,86*,60*,0.1,-2,62*
O=C(COC(=O)c1cc[n+]([O-])cc1)Nc1cccc(Br)c1,-4,nt,nt,nt,nt,nt,nt
CC1CN(C(=O)CCC(=O)NCc2ccc(Cl)cc2)c2ccccc2S1 (stereo not given),-7,nt,nt,nt,nt,nt,nt
CC(C)n1cnc2c(Nc3ccc(F)c(Cl)c3)nc(NCCO)nc21,-5,nt,nt,nt,nt,nt,nt
C=C1C(=O)O[C@@H]2C[C@@H](C)[C@@H]3C=CC(=O)[C@@]3(C)[C@@H](OC(C)=O)[C@H]12,nt,nt,nt,62*,nt,nt,52*
CCN(CC)C(=O)CN(c1cc2c(cc1OC)oc1ccccc12)S(=O)(=O)c1ccccc1,0,0,-8,-8,1.1,1,-19
COc1ccc2c(C)nc(Nc3nc(C)c(C)c(=O)[nH]3)nc2c1,12,2,21,-10,0.8,3,-12
NS(=O)(=O)c1cc2c(cc1Cl)NC(Cc1ccccc1)NS2(=O)=O (stereo not given),3,-1,nt,16,nt,nt,nt
Cc1ccc(-c2nc3n(n2)Cc2ccccc2-3)cc1,86*,-1,92*,75*,0.1,-1,74*
CC(C)Oc1ccc(C(=O)Nc2cc(S(=O)(=O)N3CCOCC3)ccc2N2CCOCC2)cc1,18,nt,nt,nt,nt,nt,nt
Cc1cccc(C(=O)OCC(=O)NCCNC(=O)COC(=O)c2cccc(C)c2C)c1C,-7,nt,nt,nt,nt,nt,nt
Cc1ccc(CSc2nc3ccncc3[nH]2)cc1,93*,-5,98*,97*,0,-9,97*
Cc1nc2ccc(NC(=O)CCS(=O)(=O)c3ccccc3)cc2s1,-3,-5,9,30,0.9,-6,nt
CS(=O)(=O)N(CC(=O)NCc1ccco1)c1cccc([N+](=O)[O-])c1,-1,2,0,5,1,-2,nt
CCCC(=O)NC(=S)c1c(C)n(C)n(-c2ccccc2)c1=O,4,3,-4,10,1,-3,nt
COc1ccc(CN2C(=O)c3cccnc3C2=O)cc1S(=O)(=O)NC1CCCCC1C (stereo not given),8,nt,nt,nt,nt,nt,nt
Cc1ccc(/C=N/Nc2ccc3ccccc3n2)o1,65*,-2,87*,52*,0.1,-4,58*
CCN(CC)C(=O)/C(=C/c1cccc([N+](=O)[O-])c1)NC(=O)c1ccco1,7,6,0,-12,1,0,nt
Cc1cc(C(=O)c2ccc(C(C)(C)C)cc2)c(NC(=O)CCl)s1,13,2,-4,14,1,-12,nt
c1cncc(-c2nc3ccccc3s2)c1,-13,1,nt,-6,nt,nt,nt
O=C(Nc1ccc2c(c1)OCCO2)Nc1ccc2c(c1)OCO2,83*,3,93*,73*,0.1,0,73*
Cc1ccc(C)c(NC(=O)CSc2nc(N)c(NC(=O)c3cccs3)c(=O)[nH]2)c1,-4,1,-6,7,1.1,-19,nt
COc1ccc(N(CC(=O)NCCc2ccc(OC)c(OC)c2)S(=O)(=O)c2c(C)noc2C)cc1,10,nt,nt,nt,nt,nt,nt
COc1cc(C(=S)N2CCOCC2)cc(OC)c1OC(=O)c1ccccc1Cl,-14,nt,nt,nt,nt,nt,nt
COC(=O)Cn1c(O)c(N=NC(=O)c2ccc3c(c2)OCO3)c2ccccc21,61*,-1,76*,29,0.2,-4,37
SMILES,TRAIL sens C8,Wee1 stabilizer,FLuc inhib CS,PPC-1+TRAIL kill,FLuc stim CS,PKD1 inh,PPC-1 tox
CC(C)(C)C(=O)NC(=S)NCCc1ccccc1,-13,-3,-2,7,1,7,nt
O=[N+]([O-])c1ccccc1/C=C/C=N/n1c(-c2ccccc2F)n[nH]c1=S,10,-1,nt,28,nt,nt,nt
Cc1ccc(Cl)c2c(N=Nc3ccccc3)c(O)[nH]c12,19,nt,nt,nt,nt,nt,nt
CCN1/C(=C/C=C/c2oc3ccc4ccccc4c3[n+]2CC)Oc2ccc3ccccc3c21,nt,0,15,23,0.9,-5,18
O=C(CCc1nc2ccccc2[nH]1)Nc1ccccc1,-11,3,-5,-23,1.1,-11,nt
Nc1cccc(-c2nc3ccc(N)cc3s2)c1,70*,-2,93*,74*,0.1,-6,72*
Cc1ccc(-c2cc3c(nn2)-c2ccccc2C3=O)cc1,93*,-5,nt,90*,nt,nt,92*
Cc1csc(N(C)C(=O)CSc2nnc(COc3ccccc3C)o2)n1,20,0,-2,-21,1,2,-15
Cc1ccc(/C=C/c2nc3ccccc3c(=O)[nH]2)cc1,93*,-3,nt,93*,nt,nt,92*
O=C(N/N=C/c1ccc2nccnc2c1)c1ccccc1O,nt,-1,nt,63*,nt,nt,63*
CCN(C(=O)c1cccs1)C1CCS(=O)(=O)C1 (stereo not given),9,nt,nt,nt,nt,nt,nt
CN(C)c1ccc(/C=C/c2nc3ccccc3s2)cc1,92*,-2,93*,81*,0.1,-5,81*
O=C(O)c1ccc(-c2nnc(-c3cccc(Br)c3)o2)cc1,-9,nt,nt,nt,nt,nt,nt
N#C/C(=N\Nc1ccc(Cl)cc1)C(=O)c1ccccc1,36,3,-3,21,1,0,nt
N#Cc1ccncc1S(=O)c1ccc(Cl)cc1 (stereo not given),27,nt,nt,nt,nt,nt,nt
CCCn1c(C(C)Nc2nc(-c3cc(Cl)c(N)c(Cl)c3)cs2)nc2cc(Cl)c(N3CCCCC3)cc21 (stereo not given),14,nt,nt,nt,nt,nt,nt
CCOC(=O)c1nn(-c2ccc(C)cc2)cc1C(=O)c1ccccc1,53*,2,64*,39,0.4,8,45
COc1cccc(C(NC(C)=O)c2nc(-c3ccccc3C)cs2)c1 (stereo not given),7,nt,nt,nt,nt,nt,nt
C=CC(=O)N1CCCC(Nc2nc(Nc3ccc(N(C)C(=O)CC)cc3C)nc3nc[nH]c23)C1 (stereo not given),-20,nt,nt,nt,nt,nt,nt
CCC(C)(C)c1ccc(OCCCC[n+]2cccc(C)c2C)c(C(C)(C)CC)c1,36,-3,nt,62*,nt,nt,58*
COc1cc(NC(=O)CN(C)S(=O)(=O)c2ccc(-c3ccc(=O)[nH]n3)s2)cc(OC)c1,2,nt,nt,nt,nt,nt,nt
O=C(O)CCCC(=O)Nc1ccccc1Oc1ccccc1,-19,5,nt,21,nt,nt,nt
CCOC(=O)c1cccc(C(=O)Nc2nc3ccc(OC)cc3s2)n1,82*,3,91*,68*,0.1,4,67*
Cc1ccc(-c2nn(-c3ccccc3)cc2C=C2C(=O)CC(C)(C)CC2=O)cc1,-4,1,-3,nt,1,-5,nt
CCn1c(COc2cccc3ccccc23)nnc1SCC(=O)OC1CCCCC1,-10,-4,2,30,1,-2,nt
OC(c1cccc(Cl)c1)c1ncc(-c2cccc3ccccc23)[nH]1 (stereo not given),-4,nt,nt,nt,nt,nt,nt
Cc1ccc(Nc2n[nH]c(C)c2[N+](=O)[O-])cc1,-5,1,10,33,0.9,6,nt
COc1nc(Nc2nc3ccccc3c(=O)[nH]2)nc2ccc(C)cc12,21,3,nt,51*,nt,nt,51*

# High-throughput results from PubChem BioAssay.
